# Activity calls are given as the source filed them. The calls are words filed in the database; no cut-off is given here.
# Tests used:
# [1] = target: T1, Phosphatidylinositol 4,5-bisphosphate 3-kinase catalytic subunit delta isoform (Homo sapiens) (UniProt O00329); experiment: Inhibition of PI3Kdelta in human SU-DHL-5 cells assessed as inhibition of 4EBP1 phosphorylation at 1 to 5 uM measured after 3 hrs by western blot assay; assay type: cell-based; conditions: dose 1-5 µM
# T1 sequence (whole entry): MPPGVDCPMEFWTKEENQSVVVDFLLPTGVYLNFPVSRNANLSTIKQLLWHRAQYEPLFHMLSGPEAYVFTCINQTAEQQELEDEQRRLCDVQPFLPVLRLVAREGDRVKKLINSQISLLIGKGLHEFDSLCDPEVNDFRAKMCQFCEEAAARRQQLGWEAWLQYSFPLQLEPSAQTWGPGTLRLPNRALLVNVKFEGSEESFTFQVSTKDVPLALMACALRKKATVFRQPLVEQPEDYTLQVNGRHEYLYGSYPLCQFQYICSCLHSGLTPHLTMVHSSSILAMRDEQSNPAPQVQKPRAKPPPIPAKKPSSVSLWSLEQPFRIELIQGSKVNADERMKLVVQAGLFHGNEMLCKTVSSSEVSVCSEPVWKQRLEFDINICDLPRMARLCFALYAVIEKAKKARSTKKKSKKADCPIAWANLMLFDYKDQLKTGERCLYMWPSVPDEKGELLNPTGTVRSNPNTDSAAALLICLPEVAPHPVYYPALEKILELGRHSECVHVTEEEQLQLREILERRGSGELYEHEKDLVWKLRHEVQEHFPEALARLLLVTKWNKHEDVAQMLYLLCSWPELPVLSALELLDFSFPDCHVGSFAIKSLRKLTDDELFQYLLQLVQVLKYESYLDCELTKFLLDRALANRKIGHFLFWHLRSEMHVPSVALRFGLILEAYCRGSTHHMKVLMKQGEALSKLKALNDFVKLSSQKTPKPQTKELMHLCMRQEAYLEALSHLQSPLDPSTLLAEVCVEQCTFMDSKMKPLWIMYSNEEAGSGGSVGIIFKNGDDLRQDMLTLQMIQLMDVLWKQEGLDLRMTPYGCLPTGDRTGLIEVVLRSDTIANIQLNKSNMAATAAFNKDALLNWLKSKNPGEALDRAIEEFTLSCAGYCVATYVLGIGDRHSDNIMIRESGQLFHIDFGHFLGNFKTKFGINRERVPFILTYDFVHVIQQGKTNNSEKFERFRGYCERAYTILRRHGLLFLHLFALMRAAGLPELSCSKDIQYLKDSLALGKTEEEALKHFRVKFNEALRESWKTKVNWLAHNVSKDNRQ
# In short: (§1)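 Treatment lasted 3 h: SUDHL-5 at 1 μM, MOLT-4 at 5 μM. Cells washed twice in cold PBS and lysed. Proteins resolved on 10–12% SDS-PAGE and blotted to PVDF. Probed for p-AKT S473, p-AKT T308, p-S6 and p-4E-BP1, with β-actin as loading control.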
# [2] = tested on: MOLT-4; experiment: Induction of apoptosis in human MOLT-4 cells assessed as early apoptotic cells at 20 uM measured after 24 hrs by AnnexinV-FITC/PI staining based flowcytometry method (reference value: 2.04%); assay type: functional
# In short: (§2)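 Cells exposed to 20 μM compound for 24 h, washed with cold PBS, and stained with Annexin V-FITC and propidium iodide for 15 min at room temperature. Viable, early apoptotic, late apoptotic and necrotic populations quantified by flow cytometry.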
# [3] = target: T1, Phosphatidylinositol 4,5-bisphosphate 3-kinase catalytic subunit delta isoform (Homo sapiens); experiment: Inhibition of PI3Kdelta in human SU-DHL-5 cells assessed as inhibition of AKT phosphorylation at Ser473 residue at 1 to 5 uM measured after 3 hrs by western blot assay; assay type: cell-based; conditions: dose 1-5 µM; in short: as §1
# [4] = target: T1, Phosphatidylinositol 4,5-bisphosphate 3-kinase catalytic subunit delta isoform (Homo sapiens); experiment: Inhibition of PI3Kdelta in human MOLT-4 cells assessed as inhibition of AKT phosphorylation at Thr308 residue at 1 to 5 uM measured after 3 hrs by western blot assay; assay type: cell-based; conditions: dose 1-5 µM; in short: as §1
# [5] = tested on: MOLT-4; experiment: Antiproliferative activity against human MOLT-4 cells assessed as cell viability at 20 uM by CellTiter-Glo luminescent cell viability assay (reference value: 100%); assay type: functional; conditions: read-out: Activity
# [6] = Half life in Sprague-Dawley rat at 3 mg/kg, po measured for 24 hrs by LC-MS/MS analysis; assay type: ADME, organism-based; conditions: in vivo
# In short: (§3)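 Sprague-Dawley rats dosed orally at 1 or 3 mg/kg, three animals per group. Blood sampled at 0.25, 0.5, 1, 2, 4, 8 and 24 h post-dose. Plasma separated by centrifugation, extracted and quantified by LC-MS/MS. PK parameters (Cmax, AUClast, Tmax, t1/2) derived by non-compartmental software.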
# [7] = Cytotoxicity against human MRC5 cells assessed as inhibition of cell viability at 20 uM measured after 48 hrs by MTT assay; assay type: cell-based; conditions: read-out: INH
# In short: (§4)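 MTT assay in MRC-5 cells seeded at 2×10^6 cells/mL. Compound given in 1% FBS EMEM for 48 h at 37 °C in CO2. MTT solution then added for 3 h at 37 °C. Medium removed and formazan dissolved in DMSO.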
# [8] = AUC (last) in Sprague-Dawley rat at 3 mg/kg, po measured for 24 hrs by LC-MS/MS analysis; assay type: ADME, organism-based; set-up: route oral, time 24 hrs, dose 3 mg/kg; conditions: in vivo; in short: as §3
# [9] = tested on: MRC5; experiment: Cytotoxicity against human MRC5 cells assessed as inhibition of cell viability measured after 48 hrs by MTT assay; assay type: cell-based; conditions: MRC5, 48 h; in short: as §4
# [10] = tested on: SU-DHL10; experiment: Induction of apoptosis in human SU-DHL-10 cells assessed as necrotic cells at 20 uM measured after 24 hrs by AnnexinV-FITC/PI staining based flowcytometry method (reference value: 0.2%); assay type: functional; in short: as §2
# [11] = tested on: SU-DHL10; experiment: Induction of apoptosis in human SU-DHL-10 cells assessed as early apoptotic cells at 20 uM measured after 24 hrs by AnnexinV-FITC/PI staining based flowcytometry method (reference value: 6.32%); assay type: functional; in short: as §2
# [12] = tested on: MOLT-4; experiment: Induction of apoptosis in human MOLT-4 cells assessed as late apoptotic cells at 20 uM measured after 24 hrs by AnnexinV-FITC/PI staining based flowcytometry method (reference value: 2.17%); assay type: functional; in short: as §2
# [13] = tested on: MOLT-4; experiment: Induction of apoptosis in human MOLT-4 cells assessed as necrotic cells at 20 uM measured after 24 hrs by AnnexinV-FITC/PI staining based flowcytometry method (reference value: 0.51%); assay type: functional; in short: as §2
# [14] = tested on: MOLT-4; experiment: Antitumour activity against human MOLT-4 cells xenografted in Balb/c nude mouse assessed as inhibition of tumour growth at 10 mg/kg, po administered via gavage qd for 57 days; assay type: functional; conditions: MOLT-4, po, 1368 h, time 57 day, read-out: TGI
# In short: (§5)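 MOLT-4 cells (2×10^6 in 0.1 mL D-PBS) implanted subcutaneously on the back of BALB/c-nude mice. Once tumours grew, mice were dosed daily by oral gavage at 10 mg/kg for 57 consecutive days. Tumours measured by caliper, with volume = ½ × […]. Body weight was tracked over the same period.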
# [15] = target: T1, Phosphatidylinositol 4,5-bisphosphate 3-kinase catalytic subunit delta isoform (Homo sapiens); experiment: Inhibition of PI3Kdelta in human SU-DHL-5 cells assessed as inhibition of AKT phosphorylation at Thr308 residue at 1 to 5 uM measured after 3 hrs by western blot assay; assay type: cell-based; conditions: dose 1-5 µM; in short: as §1
# [16] = Toxicity in Balb/c nude mouse xenografted with human MOLT-4 cells assessed as changes in body weight at 10 mg/kg, po administered via gavage qd for 57 days; assay type: organism-based; conditions: in vivo, 1368 h, dose 10 mg/kg/day, time 57 day; in short: as §5
# [17] = Cmax in Sprague-Dawley rat at 3 mg/kg, po measured for 24 hrs by LC-MS/MS analysis; assay type: ADME, organism-based; set-up: route oral, time 24 hrs, dose 3 mg/kg; conditions: in vivo; in short: as §3
Compound,inhibition [1],Activity [2],inhibition [3],inhibition [4],viability at 20 µM [5],half-life [6],"cytotoxicity at 48 h, 20 µM [7]",AUC(0-t) at 24 h [8],IC50 [9],Activity [10],Activity [11],Activity [12],Activity [13],inhibition in vivo at 10 mg/kg/day [14],inhibition [15],Activity [16],Cmax [17]
O=c1c2c(F)cccc2nc([C@@H](Nc2ncnc3nc[nH]c23)C2CC2)n1-c1ccccc1,Active,17.8%,Active,Active,63.1%,7.7 h,3.93%,0.255 µg·h/mL,> 100 µM,1.77%,54.3%,30.3%,2.47%,55.1%,Active,Non-Toxic,0.0419 µg/mL
Cc1cccc2nc([C@@H](Nc3ncnc4nc[nH]c34)C3CC3)n(-c3ccccc3)c(=O)c12,Active,13.4%,Active,Active,14.6%,8.3 h,23.1%,0.0372 µg·h/mL,49.1 µM,4.16%,34.9%,42.3%,3.3%,56.7%,Active,Non-Toxic,0.0111 µg/mL
